Measurements reported in ChEMBL document CHEMBL4038338 (J Med Chem, 2017).
Activity calls are given as the source filed them. The calls are words filed in the database; no cut-off is given here.

Experiments:
[1] = tested on: Rattus norvegicus; experiment: Neuroprotective activity in Fisher rat assessed as effect on latency in rapid eye movement at 3 mg/kg administered via oral gavage measured for 8 hrs at the beginning of 12 hr light period by EEG analysis relative to control; assay type: functional
How it was run: (§1)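 Male Fisher rats (250–330 g) fitted with frontal/occipital EEG electrodes under ketamine/pentobarbital. Dosed by gavage in Cremophor EL/Capmul PG8 (20:80) just before recording. EEG recorded for 8 h from the start of the light period, without food or water. Crossover design with alternate treatment one week later; each animal served as its own control. Results as % of vehicle.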

[2] = tested on: Rattus norvegicus; experiment: Neuroprotective activity in Fisher rat assessed as effect on latency in rapid eye movement at 1 mg/kg administered via oral gavage measured for 8 hrs at the beginning of 12 hr light period by EEG analysis relative to control; assay type: functional; how it was run: as §1
[3] = tested on: Rattus norvegicus; experiment: Neuroprotective activity in sc dosed Sprague-Dawley rat assessed as increase in microdialysate acetylcholine levels in medial prefrontal cortex measured every 20 mins by HPLC analysis; assay type: functional, organism-based
How it was run: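 Male Sprague-Dawley rats (290–320 g) implanted with medial prefrontal cortex microdialysis probes. Perfusion with Ringer solution containing 1 µM neostigmine at 1.5 µL/min. Twenty-minute fractions collected, six before and six after 1, 3 or 10 mg/kg s.c. (ethanol/PEG400/water vehicle). Acetylcholine measured by HPLC with an enzyme reactor and electrochemical detection, expressed as % of baseline.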

[4] = target: T1, Calpain-1 catalytic subunit (Rattus norvegicus, UniProt P97571); experiment: (§2) Inhibition of calpain-1 in rat hippocampal slices assessed as prevention of NMDA-induced spectrin cleavage preincubated for 30 mins followed by NMDA addition measured after 5 hrs by Western blot analysis
T1 sequence (P97571 whole entry): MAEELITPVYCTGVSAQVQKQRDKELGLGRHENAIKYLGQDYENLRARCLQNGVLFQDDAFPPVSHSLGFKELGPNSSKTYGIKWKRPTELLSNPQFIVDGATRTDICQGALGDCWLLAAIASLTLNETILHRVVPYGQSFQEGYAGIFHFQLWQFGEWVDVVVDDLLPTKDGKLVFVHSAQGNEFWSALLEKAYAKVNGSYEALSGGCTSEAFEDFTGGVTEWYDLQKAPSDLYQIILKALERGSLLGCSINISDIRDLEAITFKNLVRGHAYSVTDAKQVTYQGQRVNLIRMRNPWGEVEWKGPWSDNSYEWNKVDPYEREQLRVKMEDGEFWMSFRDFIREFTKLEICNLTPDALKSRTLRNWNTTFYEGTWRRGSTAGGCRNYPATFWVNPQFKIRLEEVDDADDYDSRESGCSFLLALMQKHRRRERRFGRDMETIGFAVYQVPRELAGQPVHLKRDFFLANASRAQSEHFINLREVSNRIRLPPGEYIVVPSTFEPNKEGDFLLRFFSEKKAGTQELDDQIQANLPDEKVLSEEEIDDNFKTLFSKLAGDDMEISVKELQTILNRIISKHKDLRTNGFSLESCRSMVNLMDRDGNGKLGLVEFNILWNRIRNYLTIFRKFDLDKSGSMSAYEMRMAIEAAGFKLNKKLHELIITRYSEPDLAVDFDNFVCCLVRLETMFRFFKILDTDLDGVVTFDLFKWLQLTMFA
How it was run: (§3)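 Organotypic rat hippocampal slice cultures kept 6–8 days in 2% serum medium; 30 min inhibitor pre-incubation, then 10 µM NMDA for 5 h at 34°C, 5% CO2. Slices lysed; 150/145 kDa spectrin breakdown products quantified by densitometric Western blot with anti-spectrin alpha chain antibody.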

[5] = target: T2, Calpain-1 catalytic subunit (Rattus norvegicus) (UniProt P97571); experiment: as §2; how it was run: as §3
T2 sequence (whole entry): T1 sequence (P97571 whole entry)

[6] = target: T2, Calpain-1 catalytic subunit (Rattus norvegicus); experiment: Inhibition of calpain-1 in rat hippocampal slices assessed as prevention of amyloid beta(1-42) globulomer-induced synaptic deficits at 10 nM co-administered with amyloid beta(1-42) globulomer […] by Schaffer collateral analysis; conditions: in the assay text read “after 1 day” for “after 1 hr”
How it was run: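 Hippocampal slices from 9–10-day-old Wistar rats cultured 15–18 days; 82 nM Aβ1-42 globulomer added to medium 1 day before recording, with compound co-applied; vehicle-only group included. Slices moved to interface chamber perfused with aCSF ≥1 h before recording; input/output after Schaffer collateral stimulation; 2-way repeated-measures ANOVA, Holm-Sidak.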

[7] = target: T3, Calpain-1 catalytic subunit (Homo sapiens) (UniProt P07384); experiment: Inhibition of human erythrocytes calpain-1 using Suc-Leu-Tyr-AMC as substrate in presence of up to 10 mM glutathione by kinetic fluorescence assay
T3 sequence (whole entry): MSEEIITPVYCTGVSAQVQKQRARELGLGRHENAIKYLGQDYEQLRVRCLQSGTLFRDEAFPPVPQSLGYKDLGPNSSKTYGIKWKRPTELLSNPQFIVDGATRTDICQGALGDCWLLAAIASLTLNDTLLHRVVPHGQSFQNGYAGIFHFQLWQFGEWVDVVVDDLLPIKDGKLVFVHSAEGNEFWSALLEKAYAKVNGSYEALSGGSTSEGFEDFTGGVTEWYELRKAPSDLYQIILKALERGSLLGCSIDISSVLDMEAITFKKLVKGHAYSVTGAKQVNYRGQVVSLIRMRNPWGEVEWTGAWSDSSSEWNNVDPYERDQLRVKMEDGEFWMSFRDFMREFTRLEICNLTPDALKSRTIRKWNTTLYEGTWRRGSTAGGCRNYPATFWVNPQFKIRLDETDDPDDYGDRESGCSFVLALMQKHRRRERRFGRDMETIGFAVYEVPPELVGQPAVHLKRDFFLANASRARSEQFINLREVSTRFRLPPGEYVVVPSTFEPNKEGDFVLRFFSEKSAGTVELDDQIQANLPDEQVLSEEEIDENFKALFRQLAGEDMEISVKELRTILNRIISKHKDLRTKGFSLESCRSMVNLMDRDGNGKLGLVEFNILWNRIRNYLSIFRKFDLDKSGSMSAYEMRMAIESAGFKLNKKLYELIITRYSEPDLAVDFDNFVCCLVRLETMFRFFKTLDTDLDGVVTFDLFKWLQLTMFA

[8] = tested on: Rattus norvegicus; experiment: Neuroprotective activity in Fisher rat assessed as effect on rapid eye movement time at 3 mg/kg administered via oral gavage measured after 8 hrs at the beginning of 12 hr light period by EEG analysis relative to control; assay type: functional; how it was run: as §1
[9] = target: T4, Calpain-1 catalytic subunit (Homo sapiens, UniProt P07384); experiment: Inhibition of human erythrocytes calpain-1 using Suc-Leu-Tyr-AMC as substrate by kinetic fluorescence assay; conditions: read-out: Ki
T4 sequence (P07384 whole entry): T3 sequence (whole entry)

[10] = tested on: Rattus norvegicus; experiment: Neuroprotective activity in Fisher rat assessed as effect on rapid eye movement time at 10 mg/kg administered via oral gavage measured after 8 hrs at the beginning of 12 hr light period by EEG analysis relative to control; assay type: functional; how it was run: as §1
[11] = tested on: Rattus norvegicus; experiment: Neuroprotective activity in Wistar rat assessed as protection against scopolamine-induced cognitive impairment at 1 to 3 mg/kg, sc administered prior to scopolamine induction measured after 24 hrs; assay type: functional, organism-based
How it was run: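 Scopolamine 0.1 mg/kg s.c., with test compound given s.c. beforehand in ethanol/PEG400/water (20:30:50). Single step-through passive avoidance training: 2 min habituation in the lit compartment, then a 0.5 mA, 2 s footshock on entering the dark side. Latency to enter the dark compartment measured 24 h later; n=14–47/group.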

[12] = tested on: Rattus norvegicus; experiment: Neuroprotective activity in Fisher rat assessed as effect on latency in rapid eye movement at 10 mg/kg administered via oral gavage measured for 8 hrs at the beginning of 12 hr light period by EEG analysis relative to control; assay type: functional; how it was run: as §1
[13] = target: T2, Calpain-1 catalytic subunit (Rattus norvegicus); experiment: Inhibition of calpain-1 in rat hippocampal slices assessed as prevention of NMDA-induced tau cleavage preincubated for 30 mins followed by NMDA addition measured after 5 hrs by Western blot analysis
How it was run: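 Same slice protocol: rat hippocampal organotypic cultures, 30 min inhibitor pre-incubation, 10 µM NMDA for 5 h at 34°C, 5% CO2; lysates probed by densitometric Western blot for the 17 kDa tau cleavage fragment using anti-Tau 1 antibody.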

[14] = tested on: Rattus norvegicus; experiment: Neuroprotective activity in Fisher rat assessed as effect on rapid eye movement sleep pattern administered via oral gavage measured after 8 hrs at the beginning of 12 hr light period by EEG analysis; assay type: functional; how it was run: as §1
[15] = target: Cathepsin S (Homo sapiens, UniProt P25774); experiment: Inhibition of human cathepsin S expressed in Escherichia coli using Z-Val-Val-Arg-AMC as substrate by kinetic fluorescence assay
[16] = Inhibition of human liver cathepsin L using Z-Phe-Arg-AMC as substrate by kinetic fluorescence assay
[17] = organism: Homo sapiens; experiment: Selectivity ratio of Ki for recombinant human cathepsin S expressed in Escherichia coli to Ki for human erythrocytes calpain-1
How it was run: (§4)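 Ki ratios from kinetic fluorescence assays. Cathepsins B (0.25 nM), L (1 nM), K (3 nM) and S (0.5 nM) in MES buffer at pH 6.0. All at room temperature; Ki by Cheng-Prusoff.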

[18] = organism: Homo sapiens; experiment: Selectivity ratio of Ki for recombinant human procathepsin K expressed in Escherichia coli to Ki for human erythrocytes calpain-1; how it was run: as §4
[19] = Thiol reactivity using recombinant human full length 13C-labeled La antigen (100 to 324 residues) expressed in Escherichia coli BL21(DE3) by ALARM NMR
[20] = Selectivity ratio of Ki for human liver cathepsin B to Ki for human erythrocytes calpain-1
[21] = Selectivity ratio of Ki for human liver cathepsin L to Ki for human erythrocytes calpain-1

Cathepsin S, sequence (P25774 whole entry): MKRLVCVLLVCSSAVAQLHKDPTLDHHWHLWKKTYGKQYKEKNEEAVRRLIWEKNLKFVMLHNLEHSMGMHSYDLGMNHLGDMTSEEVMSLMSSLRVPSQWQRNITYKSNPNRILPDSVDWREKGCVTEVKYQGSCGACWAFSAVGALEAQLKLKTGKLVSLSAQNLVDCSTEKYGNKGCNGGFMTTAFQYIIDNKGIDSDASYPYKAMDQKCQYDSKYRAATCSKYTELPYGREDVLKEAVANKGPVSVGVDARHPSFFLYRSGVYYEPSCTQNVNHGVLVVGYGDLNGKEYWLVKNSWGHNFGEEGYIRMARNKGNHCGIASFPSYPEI

IC50 [4] | fIC50 [5] | inhibition [7] | Ki [9] | Structure (SMILES) | Ratio Ki [17] | Ratio Ki [18] | Thiol reactivity [19] | Ratio Ki [20] | Ratio Ki [21] | other results
0.591 µM | 41 nM | Active | 0.034 µM | NC(=O)C(=O)C(Cc1ccccc1)NC(=O)c1cccnc1-n1ccc(-c2ccc(F)cc2)n1 (stereo not given) | – | – | – | – | – | Activity [1]: 99%; Activity [2]: 100%; Activity [3]: Dose-dependent effect; inhibition [6]: Active; Activity [8]: 131%; Activity [10]: 125%; Activity [11]: Active; Activity [12]: 80%; fIC50 [13]: 46 nM; Activity [14]: Dose-dependent effect
– | – | – | 0.125 µM | NC(=O)C(=O)C(Cc1ccccc1)NC(=O)c1cccnc1N1CCC(c2ccccc2)C1 (stereo not given) | – | – | – | – | – | Ki [15]: 1.78 µM; Ki [16]: 0.039 µM
3.2 µM | 288 nM | Active | 0.046 µM | NC(=O)C(=O)C(Cc1ccccc1)NC(=O)c1cccnc1-n1cc2ccccc2n1 (stereo not given) | 51 | 6 | Metabolite not detected | 6 | 124 | –
5.18 µM | 155 nM | Active | 0.04 µM | NC(=O)C(=O)C(Cc1ccccc1)NC(=O)c1cccnc1-n1ccc(-c2cccc(C(F)(F)F)c2)n1 (stereo not given) | > 500 | 28 | Metabolite not detected | 17 | >300 | –
